For 24 compounds, IC50 and inhibition results are on record in ChEMBL document CHEMBL2062498, “3-Arylcoumarin derivatives manifest anti-proliferative activity through Hsp90 inhibition” (ACS Med Chem Lett, 2012).

One test concerns SK-BR-3. Put plainly: Antiproliferative activity against estrogen receptor-negative Her2 overexpressing in human SKBR3 cells. The test is classed as functional, cell-based. Summed up: (§1)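 IC50 values for growth inhibition are reported as means ± standard deviations from at least two separate experiments, each run in triplicate.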
The test system of another test is MCF7. Put plainly: Antiproliferative activity against estrogen receptor-positive in human MCF7 cells. The test is classed as functional, cell-based. The essentials: as §1
The target in test [1] is Heat shock protein HSP 90-beta (Homo sapiens) (UniProt P08238). The test can be described thus: Inhibition of HSP90 in human MCF7 cells assessed as degradation of Raf1 protein after 24 hrs by Western blot analysis. The test is classed as cell-based. Summed up:
(§2)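 MCF-7 breast cancer cells were exposed to a range of test concentrations (μM) for 24 h, then lysed. Lysates were immunoblotted for the Hsp90-dependent clients Raf-1 and Akt, and also for Hsp90 itself. Actin served as the non-Hsp90-dependent reference protein.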
A general note: A western blot detects proteins with antibodies after separation by electrophoresis.

Test [2] has the same target. Put plainly: Inhibition of HSP90 in human MCF7 cells assessed as degradation of Akt protein after 24 hrs by Western blot analysis. The format is cell-based. The essentials: as §2

Sequence of Heat shock protein HSP 90-beta (Homo sapiens) (P08238 whole entry): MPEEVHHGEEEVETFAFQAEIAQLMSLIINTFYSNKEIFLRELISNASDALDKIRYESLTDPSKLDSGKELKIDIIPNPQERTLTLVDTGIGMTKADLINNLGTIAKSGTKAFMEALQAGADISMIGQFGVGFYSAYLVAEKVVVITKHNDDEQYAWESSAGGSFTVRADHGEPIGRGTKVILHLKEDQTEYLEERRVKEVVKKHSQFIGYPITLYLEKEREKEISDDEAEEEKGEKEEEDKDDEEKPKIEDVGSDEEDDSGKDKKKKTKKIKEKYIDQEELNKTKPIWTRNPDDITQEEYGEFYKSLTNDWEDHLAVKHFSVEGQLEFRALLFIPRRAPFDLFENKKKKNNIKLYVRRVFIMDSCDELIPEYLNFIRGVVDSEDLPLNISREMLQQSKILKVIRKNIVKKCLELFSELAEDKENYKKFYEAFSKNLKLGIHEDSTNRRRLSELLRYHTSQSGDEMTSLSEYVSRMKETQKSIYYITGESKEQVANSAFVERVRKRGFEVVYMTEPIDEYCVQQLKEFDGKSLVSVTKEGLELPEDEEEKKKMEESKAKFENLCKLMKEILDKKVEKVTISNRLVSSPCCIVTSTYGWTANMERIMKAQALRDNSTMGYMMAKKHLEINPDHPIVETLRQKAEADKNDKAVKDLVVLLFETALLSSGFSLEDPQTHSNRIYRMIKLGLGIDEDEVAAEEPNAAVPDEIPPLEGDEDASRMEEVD

By IC50 is commonly meant the midpoint of a concentration-inhibition curve. Lower therefore signals higher potency. As to `Cc1c(OC2CCN(C)CC2)ccc2cc(-c3ccc4c(c3)OCO4)c(=O)oc12`, the IC50 with SK-BR-3 was 5.21 µM; in the test with MCF7, 3.71 µM.

As for `CN1CCC(Oc2ccc3cc(-c4ccc5c(c4)OCO5)c(=O)oc3c2)CC1`, the IC50 in the test on SK-BR-3 stood at 14.8 µM; in the test with MCF7 it was 8.79 µM.

Consider `COc1ccc(-c2cc3ccc(OC4CCN(C)CC4)cc3oc2=O)cc1`, for which the IC50 in the test with SK-BR-3 was 29.9 µM; in the test on MCF7 it was 16.9 µM.

Regarding `CN1CCC(Oc2ccc3cc(-c4cccc(F)c4)c(=O)oc3c2)CC1`, the IC50 in the test with SK-BR-3 stood at 24.9 µM; in the test with MCF7, 7.67 µM.

As to `CN1CCC(Oc2ccc3cc(-c4ccc(Oc5ccccc5)cc4)c(=O)oc3c2)CC1`, the IC50 in the test with SK-BR-3 was 4.43 µM; in the test with MCF7, 1.45 µM.

Consider `CN1CCC(Oc2ccc3cc(-c4ccccc4)c(=O)oc3c2)CC1`, for which the IC50 stood at 38.4 µM in the test with SK-BR-3 and 29 µM with MCF7.

With `COc1ccc(-c2cc3ccc(OC4CCN(C)CC4)c(C)c3oc2=O)cc1`, the half-maximal inhibitory concentration (IC50) was found to be 5.52 µM with SK-BR-3 and 1.97 µM in the test with MCF7.

On to `CN1CCC(Oc2ccc3cc(-c4ccccc4-c4ccccc4)c(=O)oc3c2)CC1`, for which the half-inhibitory concentration (IC50) in the test with SK-BR-3 and in the test with MCF7 was 15.6 µM each time.

With `Cc1c(OC2CCN(C)CC2)ccc2cc(-c3ccccc3)c(=O)oc12`, the IC50 amounted to 14.3 µM in the test with SK-BR-3 and 7.72 µM in the test on MCF7.

Take `CN1CCC(Oc2ccc3cc(-c4ccc(-c5ccccc5)cc4)c(=O)oc3c2)CC1`: the values for the IC50 in the test on SK-BR-3 and in the test with MCF7 were 3.33 µM and 3.08 µM, respectively.

Turning to `CN1CCC(Oc2ccc3cc(-c4ccc(Cl)cc4)c(=O)oc3c2)CC1`, the half-inhibitory concentration (IC50) in the test on SK-BR-3 was found to be 8.24 µM; in the test on MCF7, 3.89 µM.

As for `Cc1c(OC2CCN(C)CC2)ccc2cc(-c3ccc(OC(F)(F)F)cc3)c(=O)oc12`, the IC50 in the test with SK-BR-3 stood at 4.51 µM; with MCF7 it was 1.65 µM.

As for `CN1CCC(Oc2ccc3cc(-c4ccc(F)cc4)c(=O)oc3c2)CC1`, the results for the half-maximal inhibitory concentration (IC50) with SK-BR-3 and with MCF7 were 43.9 µM and 10.5 µM, respectively.

As for `CN1CCC(Oc2ccc3cc(-c4ccccc4Cl)c(=O)oc3c2)CC1`, the half-maximal inhibitory concentration (IC50) with SK-BR-3 turned out to be 25.4 µM; in the test with MCF7 it was 10.6 µM.

Turning to `Cc1c(OC2CCN(C)CC2)ccc2cc(-c3ccc(F)cc3)c(=O)oc12`, the IC50 in the test on SK-BR-3 was 7.38 µM; with MCF7, 3.83 µM.

For the compound `CN1CCC(Oc2ccc3cc(-c4ccc(OC(F)(F)F)cc4)c(=O)oc3c2)CC1`, the results for the IC50 with SK-BR-3 and with MCF7 were 5.78 µM and 4.12 µM, respectively.

On to `CN1CCC(Oc2ccc3cc(-c4cc5ccccc5s4)c(=O)oc3c2)CC1`, for which the figures for the IC50 with SK-BR-3 and in the test on MCF7 were 0.98 µM and 0.81 µM, respectively. The inhibition entry in test [1] and in test [2] was “Dose-dependent effect” each time.

Consider `CN1CCC(Oc2ccc3cc(-c4ccc(C(C)(C)C)cc4)c(=O)oc3c2)CC1`, for which the values for the half-inhibitory concentration (IC50) in the test with SK-BR-3 and in the test on MCF7 were 4.42 µM and 2.36 µM, respectively.

As for `Cc1ccc(-c2cc3ccc(OC4CCN(C)CC4)cc3oc2=O)cc1`, the concentration for half-maximal inhibition (IC50) came to 11.2 µM in the test on SK-BR-3 and 8.6 µM with MCF7.

Take `CN1CCC(Oc2ccc3cc(-c4cc5ccccc5o4)c(=O)oc3c2)CC1`: the IC50 was found to be 5.84 µM with SK-BR-3 and 4.93 µM with MCF7.

`CN1CCC(Oc2ccc3cc(-c4cccc(C#N)c4)c(=O)oc3c2)CC1`: the IC50 in the test on SK-BR-3 was 10.6 µM; with MCF7, 8.42 µM.

Consider `CN1CCC(Oc2ccc3cc(-c4cccc(Cl)c4)c(=O)oc3c2)CC1`, for which the IC50 with SK-BR-3 is 9.46 µM; in the test on MCF7 it was 5.79 µM.

`CN1CCC(Oc2ccc3cc(-c4cccc(C(F)(F)F)c4)c(=O)oc3c2)CC1`: the figures for the IC50 in the test on SK-BR-3 and in the test with MCF7 were 9.21 µM and 4.64 µM, respectively.

Turning to `Cc1c(OC2CCN(C)CC2)ccc2cc(-c3ccc(Cl)cc3)c(=O)oc12`, the 50% inhibitory concentration (IC50) with SK-BR-3 was determined as 4.94 µM; in the test with MCF7 it was 1.24 µM.
